Activity calls are given as the source filed them. The calls are words filed in the database; no cut-off is given here.
Assays:
Mus musculus [1] = assay: Adjuvanted-antitumor vaccine activity in C57BL/6 mouse assessed as potentiation of Th2 mediated response by measuring increase in IL-4 level in splenocytes at 4 nmol, ip administered on […] and measured after 1 weeks post-last dose by incubating splenocytes with MUC1 peptide for 48 hrs by ELISA; type: functional, organism-based
Method in brief: (§1)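 Splenocytes came from female C57BL/6 mice immunized ip on days 0, 14, 28 and 42. They were restimulated in culture with MUC1 peptide (10 μg/mL), and IL-4, IL-6, IL-12 and IFN-γ were measured in the supernatants. A PBS-immunized group served as comparison.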

Mus musculus [2] = assay: Adjuvanted-antitumor vaccine activity in C57BL/6 mouse assessed as induction of IgG production in serum at 4 nmol, ip administered […] and measured after 1 week post last dose by ELISA; type: functional, organism-based
Method in brief: (§2)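 Female C57BL/6 mice, immunized intraperitoneally on days 0, 14, 28 and 42 (PBS group as control). Sera were collected 1 week after the last dose. ELISA measured total IgG titer or the IgG1, IgG2b, IgG2c and IgG3 isotypes. Values are given as mean ± SD.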

Peritoneal macrophage [3] = assay: Adjuvanted-antitumor vaccine activity in C57BL/6 mouse peritoneal macrophages assessed as induction of IL-12 production after 24 hrs by ELISA; type: functional, cell-based
Method in brief: (§3)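 Peritoneal macrophages were harvested from C57BL/6 mice and incubated with the adjuvanted vaccine constructs. IL-6 and IL-12 released into the culture supernatant were quantified against a PBS control. Values are given as mean ± SD.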

Mus musculus [4] = assay: Adjuvanted-antitumor vaccine activity in C57BL/6 mouse assessed as potentiation of Th2 mediated response by measuring increase in IL-6 level in splenocytes at 4 nmol, ip administered […] and measured after 1 weeks post-last dose by incubating splenocytes with MUC1 peptide for 48 hrs by ELISA; type: functional, organism-based; method in brief: as §1
Mus musculus [5] = assay: Adjuvanted-antitumor vaccine activity in C57BL/6 mouse assessed as potentiation of MUC1 specific Th2 immune response by measuring increase in serum IgG1 level at 4 nmol, ip administered on […] and measured after 1 week post last dose by ELISA; type: functional, organism-based; method in brief: as §2
Mus musculus [6] = assay: Adjuvanted-antitumor vaccine activity in C57BL/6 mouse assessed as potentiation of Th1 mediated response by measuring increase in IFN-gamma level in splenocytes at 4 nmol, ip administered […] and measured after 1 week post-last dose by incubating splenocytes with MUC1 peptide for 48 hrs by ELISA; type: functional, organism-based; method in brief: as §1
Mus musculus [7] = assay: Aduvanted-antitumor vaccine activity in C57BL/6 mouse assessed as potentiation of MUC1 specific Th1 immune response by measuring increase in serum IgG2c level at 4 nmol, ip administered […] and measured after 1 week post last dose by ELISA; type: functional, organism-based; method in brief: as §2
Mus musculus [8] = assay: Adjuvanted-antitumor vaccine activity in C57BL/6 mouse assessed as potentiation of MUC1 specific Th2 immune response by measuring ratio of IgG1 to IgG2c in serum at 4 nmol, ip administered […] and measured after 1 week post last dose by ELISA; type: functional
Method in brief: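 Sera from female C57BL/6 mice given ip doses on days 0, 14, 28 and 42 were taken 1 week after the last dose. IgG1 and IgG2c were measured by ELISA and expressed as an IgG1/IgG2c ratio; a ratio above 1 was read as a Th2-type response.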

Mus musculus [9] = assay: Adjuvanted-antitumor vaccine activity in C57BL/6 mouse assessed as induction of MUC1-specific antisera production by measuring binding activity with MCF7 cells expressing MUC1 at 4 nmol, ip administered on […] and measured after 1 week post-last dose by incubating cells with compound-immunized mouse sera for 1 hr by FACS analysis; type: functional, organism-based
Method in brief: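 Antisera were collected 1 week after the fourth ip immunization (days 0, 14, 28, 42) of female C57BL/6 mice. MUC1-expressing human breast cancer MCF-7 cells were incubated with the antisera, then with FITC-labelled goat anti-mouse antibody, and binding was read by flow cytometry. The PBS-immunized group served as control.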

Peritoneal macrophage [10] = assay: Adjuvanted-antitumor vaccine activity in C57BL/6 mouse peritoneal macrophages assessed as induction of IL-6 production after 24 hrs by ELISA; type: functional, cell-based; method in brief: as §3
Mus musculus [11] = assay: Adjuvanted-antitumor vaccine activity in C57BL/6 mouse assessed as potentiation of Th1 mediated response by measuring increase in IL-12 level in splenocytes at 4 nmol, ip administered on […] and measured after 1 weeks post-last dose by incubating splenocytes with MUC1 peptide for 48 hrs by ELISA; type: functional, organism-based; method in brief: as §1
Mus musculus [12] = assay: Adjuvanted-antitumor vaccine activity in C57BL/6 mouse assessed as potentiation of MUC1 mediated immune response by measuring increase in serum IgG3 level at 4 nmol, ip administered on […] and measured after 1 week post last dose by ELISA; type: functional, organism-based; method in brief: as §2
Mus musculus [13] = assay: Adjuvanted-antitumor vaccine activity in C57BL/6 mouse assessed as potentiation of MUC1 mediated immune response by measuring increase in serum IgG2b level at 4 nmol, ip administered on […] and measured after 1 week post last dose by ELISA; type: functional, organism-based; method in brief: as §2

Structure (SMILES) | Activity (Mus musculus [1]) | Activity (Mus musculus [2]) | Activity (Peritoneal macrophage [3]) | Activity (Mus musculus [4]) | Activity (Mus musculus [5]) | Activity (Mus musculus [6]) | Activity (Mus musculus [7]) | Ratio (Mus musculus [8]) | Activity (Mus musculus [9]) | Activity (Peritoneal macrophage [10]) | Activity (Mus musculus [11]) | Activity (Mus musculus [12]) | Activity (Mus musculus [13])
CCCCCCCCCCCCCCCC(=O)OC[C@H](CSC[C@H](N)C(=O)NCC(=O)N[C@@H](CC(=O)O)C(=O)N1CCC[C@H]1C(=O)N[C@@H](CCCCN)C(=O)N[C@@H](Cc1c[nH]cn1)C(=O)N1CCC[C@H]1C(=O)N[C@@H](CCCCN)C(=O)N[C@@H](CO)C(=O)N[C@@H](Cc1ccccc1)C(=O)NCC(=O)NCC(=O)NCC(=O)N[C@@H](Cc1c[nH]cn1)C(=O)NCC(=O)N[C@H](C(=O)N[C@H](C(=O)N[C@@H](CO)C(=O)N[C@@H](C)C(=O)N1CCC[C@H]1C(=O)N[C@@H](CC(=O)O)C(=O)N[C@H](C(=O)N[C@@H](CCCNC(=N)N)C(=O)N1CCC[C@H]1C(=O)N[C@@H](C)C(=O)N1CCC[C@H]1C(=O)NCC(=O)N[C@@H](CO)C(=O)N[C@H](C(=O)N[C@@H](C)C(=O)N1CCC[C@H]1C(=O)N1CCC[C@H]1C(=O)N[C@@H](C)C(=O)O)[C@@H](C)O)[C@@H](C)O)[C@@H](C)O)C(C)C)OC(=O)CCCCCCCCCCCCCCC | Active | Active | Active | Active | Active | Active | Active | >1 | Active | Active | Active | Active | Active
CCCCCCCCCCCCCCCC(=O)OC[C@@H](CSC[C@H](N)C(=O)NCC(=O)N[C@@H](CC(=O)O)C(=O)N1CCC[C@H]1C(=O)N[C@@H](CCCCN)C(=O)N[C@@H](Cc1c[nH]cn1)C(=O)N1CCC[C@H]1C(=O)N[C@@H](CCCCN)C(=O)N[C@@H](CO)C(=O)N[C@@H](Cc1ccccc1)C(=O)NCC(=O)NCC(=O)NCC(=O)N[C@@H](Cc1c[nH]cn1)C(=O)NCC(=O)N[C@H](C(=O)N[C@H](C(=O)N[C@@H](CO)C(=O)N[C@@H](C)C(=O)N1CCC[C@H]1C(=O)N[C@@H](CC(=O)O)C(=O)N[C@H](C(=O)N[C@@H](CCCNC(=N)N)C(=O)N1CCC[C@H]1C(=O)N[C@@H](C)C(=O)N1CCC[C@H]1C(=O)NCC(=O)N[C@@H](CO)C(=O)N[C@H](C(=O)N[C@@H](C)C(=O)N1CCC[C@H]1C(=O)N1CCC[C@H]1C(=O)N[C@@H](C)C(=O)O)[C@@H](C)O)[C@@H](C)O)[C@@H](C)O)C(C)C)OC(=O)CCCCCCCCCCCCCCC | Active | Active | Active | Active | Active | Active | Active | >1 | Active | Active | Active | Active | Active
